Each structure is given as a SMILES string.

Here are results for 96 compounds from ChEMBL document CHEMBL4513216, “Probing the Open Global Health Chemical Diversity Library for Multistage-Active Starting Points for Next-Generation Antimalarials” (ACS Infect Dis, 2020).

The data set in a line: Toxicity liver stage against HepG2, at 10uM. It counts as cell-based. Also noted: test concentration 10 uM, cell line HepG2-A16-CD81EGFP. Conditions: human, HepG2-A16-CD81EGFP cells; read-out: INHIBITION
A digest of the protocol:
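Uninfected HepG2-A16-CD81EGFP cells, 3 × 10^3 per well, 1536-well, plated on prespotted compound at 10 μM final, parasite-free screening media added to match infected plates; puromycin 10 μM positive, DMSO 0.5% negative; run in parallel with 48 h PbLuc assay at 37 °C, 5% CO2; viability by CellTiter-Glo luminescence, normalized to controls.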
As to `CCOc1cc(NC(=O)N(C)Cc2ncnn2C)ccc1C`, the cytotoxicity at 10 µM came to 13.4%.

For the compound `CC(=O)c1cc(CN2C[C@@H](CN3CCCC3)[C@@H](CO)C2)n(C)c1`, the cytotoxicity at 10 µM is 4.92%.

For `CCc1ccc(CN(C)C(=O)C2CC(=O)N(c3cccc(O)c3)C2)nc1` (stereo unspecified), the cytotoxicity at 10 µM is -3.57%.

Turning to `CCCn1nccc1C(=O)N1CCCN(CCCc2ccccc2)CC1`, the cytotoxicity at 10 µM is -2.06%.

Turning to `O=C1CC2(CCCCC2)C(=O)N1CC(O)COCc1ccccc1F` (stereo unspecified), the cytotoxicity at 10 µM amounted to 0.611%.

Turning to `CN1CC(=O)N(c2cnn(C)c2)CC12CCN(CC1CC1)C2` (stereo unspecified), the cytotoxicity at 10 µM was 7.6%.

In the case of `COc1cccc(-c2cccc(-c3ccn(CC4COCCO4)n3)c2)n1` (stereo unspecified), the cytotoxicity at 10 µM is -3.81%.

Take `O=C(c1cccc(Cl)c1)N1CCCC(Nc2ccc(F)cc2)C1` (stereo unspecified): the cytotoxicity at 10 µM is -7.05%.

For `CN1CCC(Oc2ccc(NC(=O)c3ccccc3Br)cc2)CC1`, the cytotoxicity at 10 µM is -15.6%.

With `COc1cc(/C=C/c2ncc(C(=O)O)s2)cc(Cl)c1O`, the cytotoxicity at 10 µM turned out to be 4.14%.

In the case of `Cc1ccc(S(=O)(=O)NCCc2ccoc2)s1`, the cytotoxicity at 10 µM worked out at 2.69%.

With `COc1cc(C#N)ccc1OC12CCCN(CC1)C2` (stereo unspecified), the cytotoxicity at 10 µM is -19.1%.

With `CC[C@H]1CN2CC[C@H]1C[C@@H]2CNC(=O)NC1CCCCC1`, the cytotoxicity at 10 µM was 0.91%.

Turning to `CN(C)[C@@H]1CN(C(=O)COc2cccc(F)c2)C[C@H]1O`, the cytotoxicity at 10 µM was -10.4%.

In the case of `Cc1cc(C2CCC2)nc(N2CC(n3cccn3)C2)n1`, the cytotoxicity at 10 µM was -3.59%.

Turning to `Cc1cccc(OC2CCN(C(=O)Cn3ccc4ccccc43)CC2)n1`, the cytotoxicity at 10 µM was 1.53%.

For the compound `CC(C)(C)CN(CCC#N)C(=O)Nc1cccc(N2CCNC2=O)c1`, the cytotoxicity at 10 µM is -9.86%.

For `COc1ccc(Oc2cc(CN)ccn2)cc1`, the cytotoxicity at 10 µM came out at 3.98%.

Regarding `CC(C(=O)NCc1ccnc(N2CCCC2)c1)n1cncn1` (stereo unspecified), the cytotoxicity at 10 µM was -3.43%.

Turning to `CN1CCC(C(=O)NCc2nncn2-c2ccccc2)CC1=O` (stereo unspecified), the cytotoxicity at 10 µM was -4.32%.

For `CC(C)c1nc(CN2CCC(CO)CC2)cs1`, the cytotoxicity at 10 µM was -20.1%.

`Cc1cc(C(=O)N2CC[C@H](OCC3CC3)[C@@H]2Cc2cccnc2)no1`: the cytotoxicity at 10 µM was -6.44%.

For the compound `O=C(NCC1CCCCC1)NC1CCCc2c1cnn2CCO` (stereo unspecified), the cytotoxicity at 10 µM is -2.92%.

In the case of `CCOc1ccccc1OC1CCN(C(=O)c2cnns2)CC1`, the cytotoxicity at 10 µM was -3.14%.

For the compound `CN(C)CCN1CC(C(=O)N(C)Cc2cc3cc(F)ccc3[nH]2)CC1=O` (stereo unspecified), the cytotoxicity at 10 µM is -1.03%.

Consider `CC(C)n1nc(CN2CCCC2)c2c1CN(CC1CC1)CC2`, for which the cytotoxicity at 10 µM was found to be 2.53%.

`O=C(Nc1cc(C2CCOCC2)[nH]n1)c1cc[nH]n1`: the cytotoxicity at 10 µM is -3.43%.

Consider `COCCCN(C)C1CCCN(Cc2noc(C3CC3)n2)C1` (stereo unspecified), for which the cytotoxicity at 10 µM was -15.4%.

With `COCC1CN(S(=O)(=O)c2cccc(F)c2)Cc2nccn2C1` (stereo unspecified), the cytotoxicity at 10 µM was -103%.

As to `COCCNC(=O)CNC(=O)c1nc(Cc2c(Cl)cccc2Cl)no1`, the cytotoxicity at 10 µM is 5.64%.

On to `NC(=O)C1CCCN1CCCc1ccc(C(F)(F)F)cc1` (stereo unspecified), for which the cytotoxicity at 10 µM was found to be 0.936%.

Regarding `CS(=O)(=O)c1cncnc1C1CCCN(C(=O)NCc2ccccc2)C1` (stereo unspecified), the cytotoxicity at 10 µM is -0.375%.

Regarding `CC[C@@]1(O)CCN(c2ncc(Cl)cc2C(F)(F)F)C[C@H]1O`, the cytotoxicity at 10 µM was 11.6%.

As for `NC(=O)CCNC(=O)C1(N2CCCCC2)Cc2ccccc2C1`, the cytotoxicity at 10 µM was -8.56%.

On to `Cc1noc(C)c1CN1C[C@@H]2COC[C@@H](CC(=O)N3CCCCO3)[C@@H]2C1`, for which the cytotoxicity at 10 µM is -72.4%.

For `CCCOc1ccc(OCCN2CCOCS2(=O)=O)cc1`, the cytotoxicity at 10 µM is 5.56%.

Consider `c1cc(-c2cnccn2)cc(-c2ccn(CCN3CCCCC3)n2)c1`, for which the cytotoxicity at 10 µM is -4.54%.

On to `Cc1cccc(C(Nc2nccc(-c3ccc(C)nc3C)n2)C2CC2)n1` (stereo unspecified), for which the cytotoxicity at 10 µM turned out to be 0.74%.

As to `CC/C=C(\C)CN1CCC(CNC(=O)c2ccc(=O)[nH]c2)CC1`, the cytotoxicity at 10 µM is 8.06%.

With `Cc1nc(CN2CCCN(CC(=O)Nc3cccnc3)CC2)no1`, the cytotoxicity at 10 µM stood at 2.31%.

Consider `CCS(=O)(=O)N1CCC2(CC1)CC1(CCN(CCOC)CC1)C(=O)N2C`, for which the cytotoxicity at 10 µM stood at 0.503%.

As for `Cc1csc(C2(NCc3ccc(OCC(F)F)cc3)CCCC2)n1`, the cytotoxicity at 10 µM was found to be 2.15%.

Consider `Cc1cc(C(F)(F)F)nc(CCNC(C)Cn2ccnc2)n1` (stereo unspecified), for which the cytotoxicity at 10 µM amounted to 4.21%.

Take `O=C(CN1CCCCC1Cn1cncn1)NCCOc1ccccc1` (stereo unspecified): the cytotoxicity at 10 µM was -3.54%.

In the case of `COCCOCC(=O)NC(C#N)c1ccccc1C` (stereo unspecified), the cytotoxicity at 10 µM was -1.65%.

As for `CCN(CCn1cccn1)Cc1nc(-c2ccc(C)o2)oc1C`, the cytotoxicity at 10 µM was -4.7%.

For `Cc1nc(N2CCOCC2)nc(C)c1NS(=O)(=O)c1ccccc1`, the cytotoxicity at 10 µM was -1.44%.

Take `C[C@@H]1CN(C(=O)CCCn2nnc(-c3ccc(F)cc3)n2)C[C@]1(C)O`: the cytotoxicity at 10 µM was 14.2%.

Take `CC[C@@]1(O)CCN(C(=O)c2ccc(-c3cccc(F)c3)cc2)C[C@H]1O`: the cytotoxicity at 10 µM was -5.68%.

In the case of `O=C(Cc1ccc(F)cc1Cl)N1C[C@@H](CN2CCC(O)CC2)[C@@H](CO)C1`, the cytotoxicity at 10 µM was determined as 9.32%.

With `Cc1nc(CN(C)C2CCN(Cc3ccc4c(c3)OCCO4)C2)no1` (stereo unspecified), the cytotoxicity at 10 µM is -4.79%.

For the compound `Cc1ccc(NC2CCN(C(=O)Cn3nc(C)cc3C)CC2)nn1`, the cytotoxicity at 10 µM is -1.81%.

In the case of `CCc1nnc2n1CCN(C(=O)c1cc(Cl)c[nH]1)C2`, the cytotoxicity at 10 µM is -6.1%.

Consider `COc1ccc(OCCN(C)S(=O)(=O)N2CCOCC2)cc1`, for which the cytotoxicity at 10 µM amounted to 3.11%.

For the compound `Cc1ccc(N2CC[C@@H]3[C@@H](CO[C@H]3CNC(=O)c3ccco3)C2)nn1`, the cytotoxicity at 10 µM was determined as 9.43%.

On to `O=C(Cc1cccs1)NCC(=O)Nc1cn[nH]c1`, for which the cytotoxicity at 10 µM is 5.68%.

In the case of `O=C1[C@H]2CN(Cc3ccoc3)C[C@@H]2CCN1Cc1cccnc1`, the cytotoxicity at 10 µM was -71.5%.

Turning to `CC(C)N1CCCC(N2CCOC3(CCCC3)C2)C1=O` (stereo unspecified), the cytotoxicity at 10 µM is -7.33%.

Consider `Cc1cccc(OCCCNC(=O)Cn2ccc(C)cc2=O)c1`, for which the cytotoxicity at 10 µM is -4.42%.

Take `CN(C)c1nccc(N2CCO[C@H]3CN(Cc4nccn4C)C[C@H]32)n1`: the cytotoxicity at 10 µM is -123%.

In the case of `CC(OCC1CC1)C(=O)Nc1ncccc1I` (stereo unspecified), the cytotoxicity at 10 µM turned out to be 12.1%.

Take `CCn1cc(CN2CCCCC2CCn2ccnc2C)cc1C#N` (stereo unspecified): the cytotoxicity at 10 µM is -3.09%.

With `O=C(O)c1ccccc1-c1ccc(CN2CCOCC2)cn1`, the cytotoxicity at 10 µM is -1.1%.

As for `O=C(Cn1cc(-c2ccccc2)ncc1=O)Nc1nnc[nH]1`, the cytotoxicity at 10 µM was found to be 20.3%.

For the compound `COc1c(CNCc2nnc3n2CCCCC3)c(C)nn1C`, the cytotoxicity at 10 µM was determined as 9.03%.

Consider `Cn1cc(CN2CCC3(CC2)CCN(C(=O)c2cscn2)CC3)cn1`, for which the cytotoxicity at 10 µM was -0.937%.

Consider `CN(C)CCN(Cc1ccc(Cl)cc1)C(=O)c1ccn(C)c(=O)c1`, for which the cytotoxicity at 10 µM was -5.22%.

As for `Fc1cccnc1N1CCC(NCc2cccc3cn[nH]c23)C1` (stereo unspecified), the cytotoxicity at 10 µM was 13.6%.

Consider `Cc1ccccc1[C@@H]1CN(CCOCCO)C[C@H]1C(=O)O`, for which the cytotoxicity at 10 µM is -4.54%.

For the compound `CCC(Nc1nnnn1-c1ccccc1)C(=O)Nc1ccccc1C` (stereo unspecified), the cytotoxicity at 10 µM is -13.1%.

With `Cc1cc(C(=O)N2CCO[C@H]3[C@H](Oc4ccccn4)CC[C@@H]32)c(C)[nH]1`, the cytotoxicity at 10 µM is -107%.

For `CS(=O)(=O)N[C@@H]1CN(Cc2ccncc2)C[C@@H]2CCCO[C@@H]21`, the cytotoxicity at 10 µM came to 13.1%.

As to `O=C(Cc1cccc(Cl)c1)N[C@@H]1CCNC[C@H]1O`, the cytotoxicity at 10 µM came out at 2.28%.

As to `Cc1cc(C)nc(N2CCCC(C)(c3[nH]ncc3C(=O)N(C)C)C2)n1` (stereo unspecified), the cytotoxicity at 10 µM stood at 7.42%.

`CC(=O)NC1CCCN(c2nc3ccccc3cc2CO)C1` (stereo unspecified): the cytotoxicity at 10 µM was -50.1%.

On to `Cc1cc(C)n(CC2CCCN2C(=O)c2ccc(NC3CC3)nc2)n1` (stereo unspecified), for which the cytotoxicity at 10 µM came out at 6.53%.

Regarding `CN(C)c1cncc(C2CCN(CCO)CC2)n1`, the cytotoxicity at 10 µM is 3.29%.

Turning to `Fc1ccccc1-c1nccnc1C1CCCNC1` (stereo unspecified), the cytotoxicity at 10 µM was -25.7%.

`COCC1CN(C(=O)COc2ccccc2C)Cc2ncn(C)c21` (stereo unspecified): the cytotoxicity at 10 µM was -2.17%.

Take `O=S(=O)(NCC1COc2ccccc2C1)N1CCCCC1` (stereo unspecified): the cytotoxicity at 10 µM is -0.628%.

Take `Cc1cnn(CC(C)NCc2nc(-c3ccsc3)oc2C)c1` (stereo unspecified): the cytotoxicity at 10 µM was -2.6%.

As for `COCC(NC(=O)NCc1sccc1C)c1ccco1` (stereo unspecified), the cytotoxicity at 10 µM was -3.25%.

In the case of `Cc1cnc(N2CCC3(CC2)CC3C(=O)NCC2CC2)nc1` (stereo unspecified), the cytotoxicity at 10 µM came out at 6.34%.

As to `CCC(CNC(=O)c1ccc(C(N)=O)cc1)Oc1cccc(F)c1` (stereo unspecified), the cytotoxicity at 10 µM is -39.5%.

`Cc1cc(CN2CCCC(CNC(=O)Cn3cccn3)C2)oc1C` (stereo unspecified): the cytotoxicity at 10 µM turned out to be 6.2%.

For the compound `Cc1ccc(N2CCc3ncc(CNc4ccccn4)n3CC2)nn1`, the cytotoxicity at 10 µM was 5.41%.

Turning to `Cc1ccc(C(CCNCCN(C)C)C2CCOC(C)(C)C2)cc1` (stereo unspecified), the cytotoxicity at 10 µM turned out to be 3.46%.

As to `COc1cc(C(=O)NS(=O)(=O)c2ccc(C#N)cc2)ccc1C`, the cytotoxicity at 10 µM is -6.56%.

As to `O=C(NC1CCCN(c2ccc(OC(F)F)cc2)C1)c1cnccn1` (stereo unspecified), the cytotoxicity at 10 µM came out at 0%.

Consider `CC(C)n1ncc2c1NC(=O)C(C#N)C21CCCCC1` (stereo unspecified), for which the cytotoxicity at 10 µM was -0.47%.

As to `CCCn1nccc1NC(=O)CN1CCCC1Cn1cccn1` (stereo unspecified), the cytotoxicity at 10 µM is -5.47%.

For the compound `Cc1cccc(CNCc2ccc(NC(=O)NC(C)C)cc2)c1`, the cytotoxicity at 10 µM was -3.03%.

In the case of `CCc1nc(NC(=O)NCCc2cccc(C)n2)nn1C`, the cytotoxicity at 10 µM is 2.48%.

For the compound `Cc1cc(C)c(N(CC(O)CNCc2ccco2)S(C)(=O)=O)c(C)c1` (stereo unspecified), the cytotoxicity at 10 µM is -12.5%.

For `O=C(N1CCOCC1)N1CCc2[nH]nc(COc3cccc(Cl)c3)c2C1`, the cytotoxicity at 10 µM was -42.2%.

`O=C(CCc1ccccc1)N1CCC(c2n[nH]c(C3CC3)n2)CC1`: the cytotoxicity at 10 µM is -5.35%.
